Active and inactive are the calls of the source. No cut-off for these calls is given here.
Tests used:
[1] = target: T1, 5-hydroxytryptamine receptor 6 (Homo sapiens, UniProt P50406); test: Antagonist activity at human recombinant 5HT6 receptor expressed in HEK293 cells assessed as inhibition of serotonin-induced cAMP production by LANCE assay relative to serotonin; format: functional, cell-based
In short: (§1)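 HEK-293 cells with a tetracycline-inducible (T-Rex) human 5-HT6 receptor, grown in DMEM/10% FBS with blasticidin S and zeocin and induced with tetracycline the day before. Medium was swapped for HBSS with 1 mM MgCl2, 1 mM CaCl2, IBMX and 5 mM HEPES, pH 7.4. Compounds (0.1% DMSO) were added 15 min at RT, then 10 nM serotonin for 30 min. cAMP read by LANCE; 2 independent experiments in duplicate.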

[2] = target: 5-hydroxytryptamine receptor 2A (Homo sapiens) (UniProt P28223); test: Binding affinity to 5HT2A receptor at 1 uM by radioligand displacement assay
5-hydroxytryptamine receptor 2A (Homo sapiens), sequence (P28223 whole entry): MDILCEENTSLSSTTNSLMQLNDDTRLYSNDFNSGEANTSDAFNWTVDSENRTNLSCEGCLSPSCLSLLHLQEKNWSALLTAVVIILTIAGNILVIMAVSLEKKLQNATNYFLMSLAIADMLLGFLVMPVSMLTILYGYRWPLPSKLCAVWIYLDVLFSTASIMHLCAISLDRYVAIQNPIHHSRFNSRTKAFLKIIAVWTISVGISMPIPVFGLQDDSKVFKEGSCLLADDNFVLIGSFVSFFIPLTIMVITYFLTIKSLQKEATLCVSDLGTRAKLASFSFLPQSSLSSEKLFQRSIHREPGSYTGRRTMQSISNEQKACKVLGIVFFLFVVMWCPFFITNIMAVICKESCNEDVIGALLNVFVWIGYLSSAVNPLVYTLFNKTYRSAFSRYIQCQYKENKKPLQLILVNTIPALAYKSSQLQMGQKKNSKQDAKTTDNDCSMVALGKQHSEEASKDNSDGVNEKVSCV
In short: (§2)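 Target specificity panel: single-concentration competitive displacement of each target's radioligand, with compound at 1 µM or 10 µM as stated per line. Run by an outside contract lab under its internal protocols; mean ± SE, n = 2.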

[3] = target: 5-hydroxytryptamine receptor 2B (Homo sapiens) (UniProt P41595); test: Binding affinity to 5HT2B receptor at 1 uM by radioligand displacement assay; in short: as §2
5-hydroxytryptamine receptor 2B (Homo sapiens), sequence (P41595 whole entry): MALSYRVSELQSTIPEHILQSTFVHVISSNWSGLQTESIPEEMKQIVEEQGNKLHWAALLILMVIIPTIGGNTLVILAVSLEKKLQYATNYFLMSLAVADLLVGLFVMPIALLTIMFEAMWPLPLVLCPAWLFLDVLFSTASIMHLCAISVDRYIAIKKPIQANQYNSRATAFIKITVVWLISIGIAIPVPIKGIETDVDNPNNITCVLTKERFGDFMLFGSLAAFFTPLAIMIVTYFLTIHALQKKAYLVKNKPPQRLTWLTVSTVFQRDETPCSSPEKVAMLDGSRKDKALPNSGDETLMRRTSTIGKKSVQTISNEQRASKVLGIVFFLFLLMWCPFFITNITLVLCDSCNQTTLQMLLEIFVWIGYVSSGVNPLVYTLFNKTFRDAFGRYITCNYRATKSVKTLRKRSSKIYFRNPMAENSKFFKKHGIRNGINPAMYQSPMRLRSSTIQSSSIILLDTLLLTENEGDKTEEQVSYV

[4] = target: T2, 5-hydroxytryptamine receptor 2C (Homo sapiens) (UniProt P28335); test: Binding affinity to 5HT2C receptor at 1 uM by radioligand displacement assay; in short: as §2
T2 sequence (whole entry): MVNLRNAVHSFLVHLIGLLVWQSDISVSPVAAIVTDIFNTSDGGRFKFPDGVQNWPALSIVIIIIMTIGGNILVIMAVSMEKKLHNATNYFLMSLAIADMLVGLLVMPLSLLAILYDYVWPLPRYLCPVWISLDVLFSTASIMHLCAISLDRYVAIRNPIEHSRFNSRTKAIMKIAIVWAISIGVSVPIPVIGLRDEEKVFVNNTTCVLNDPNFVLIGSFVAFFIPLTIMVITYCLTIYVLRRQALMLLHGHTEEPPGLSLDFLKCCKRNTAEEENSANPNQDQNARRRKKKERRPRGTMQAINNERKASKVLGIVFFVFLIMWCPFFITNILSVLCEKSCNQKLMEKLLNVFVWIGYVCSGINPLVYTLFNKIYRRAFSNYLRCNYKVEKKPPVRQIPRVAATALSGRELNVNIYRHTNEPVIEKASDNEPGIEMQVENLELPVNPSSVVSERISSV

[5] = target: T1, 5-hydroxytryptamine receptor 6; test: Binding affinity to human recombinant 5HT6 receptor at 1 uM by radioligand displacement assay; in short: as §2
[6] = target: T3, 5-hydroxytryptamine receptor 7 (Homo sapiens, UniProt P34969); test: Binding affinity to 5HT7 receptor at 1 uM by radioligand displacement assay; in short: as §2
T3 sequence (P34969 whole entry): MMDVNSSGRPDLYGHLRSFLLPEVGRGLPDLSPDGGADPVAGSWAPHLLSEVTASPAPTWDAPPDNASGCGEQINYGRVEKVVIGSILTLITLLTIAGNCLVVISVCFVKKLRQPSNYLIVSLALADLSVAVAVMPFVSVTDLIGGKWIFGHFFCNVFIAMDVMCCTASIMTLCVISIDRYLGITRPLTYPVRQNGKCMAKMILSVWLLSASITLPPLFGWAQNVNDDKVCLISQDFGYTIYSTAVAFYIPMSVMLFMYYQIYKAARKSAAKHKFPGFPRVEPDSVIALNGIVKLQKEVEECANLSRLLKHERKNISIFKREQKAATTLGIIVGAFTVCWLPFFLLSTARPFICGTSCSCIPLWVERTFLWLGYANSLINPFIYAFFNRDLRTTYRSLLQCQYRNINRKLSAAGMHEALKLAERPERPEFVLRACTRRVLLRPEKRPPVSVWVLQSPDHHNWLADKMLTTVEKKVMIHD

[7] = target: T4, Alpha-2A adrenergic receptor (Homo sapiens) (UniProt P08913); test: Binding affinity to adrenergic alpha2A receptor at 1 uM by radioligand displacement assay; in short: as §2
T4 sequence (whole entry): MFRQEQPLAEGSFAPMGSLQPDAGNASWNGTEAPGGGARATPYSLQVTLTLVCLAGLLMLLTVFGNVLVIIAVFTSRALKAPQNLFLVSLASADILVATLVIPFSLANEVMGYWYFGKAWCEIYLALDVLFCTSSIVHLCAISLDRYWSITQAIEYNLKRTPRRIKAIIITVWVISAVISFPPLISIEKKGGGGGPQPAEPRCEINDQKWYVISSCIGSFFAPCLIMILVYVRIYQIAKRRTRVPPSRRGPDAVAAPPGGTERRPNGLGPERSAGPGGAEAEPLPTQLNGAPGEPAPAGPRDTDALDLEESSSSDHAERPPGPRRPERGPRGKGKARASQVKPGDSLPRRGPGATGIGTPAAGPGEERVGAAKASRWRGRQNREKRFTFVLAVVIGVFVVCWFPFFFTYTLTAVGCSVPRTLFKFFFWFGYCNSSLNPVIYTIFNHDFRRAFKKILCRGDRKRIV

[8] = target: Sigma non-opioid intracellular receptor 1 (Homo sapiens) (UniProt Q99720); test: Binding affinity to sigma 1 receptor at 1 uM by radioligand displacement assay; in short: as §2
Sigma non-opioid intracellular receptor 1 (Homo sapiens), sequence (Q99720 whole entry): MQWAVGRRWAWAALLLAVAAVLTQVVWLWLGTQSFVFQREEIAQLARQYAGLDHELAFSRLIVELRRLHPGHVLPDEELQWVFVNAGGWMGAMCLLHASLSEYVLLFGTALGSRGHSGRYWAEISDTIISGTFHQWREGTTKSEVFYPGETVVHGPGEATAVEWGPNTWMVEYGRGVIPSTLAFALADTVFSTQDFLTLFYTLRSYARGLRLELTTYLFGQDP

[9] = target: T5, Alpha-1A adrenergic receptor (Homo sapiens) (UniProt P35348); test: Binding affinity to adrenergic alpha1A receptor at 1 uM by radioligand displacement assay; in short: as §2
T5 sequence (whole entry): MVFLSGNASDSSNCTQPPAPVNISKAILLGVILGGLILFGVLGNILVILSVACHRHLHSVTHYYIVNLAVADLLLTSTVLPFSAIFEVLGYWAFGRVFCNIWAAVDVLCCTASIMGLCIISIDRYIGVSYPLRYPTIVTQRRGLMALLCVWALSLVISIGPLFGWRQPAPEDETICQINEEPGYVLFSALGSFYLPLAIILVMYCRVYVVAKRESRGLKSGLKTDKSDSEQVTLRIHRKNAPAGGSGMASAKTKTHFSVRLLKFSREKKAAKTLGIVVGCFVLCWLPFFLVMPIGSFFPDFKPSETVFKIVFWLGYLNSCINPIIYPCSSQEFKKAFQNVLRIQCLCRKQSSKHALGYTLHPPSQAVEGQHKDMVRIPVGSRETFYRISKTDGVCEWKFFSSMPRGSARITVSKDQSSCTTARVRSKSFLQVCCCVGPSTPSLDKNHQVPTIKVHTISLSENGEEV

[10] = target: T6, Alpha-1B adrenergic receptor (Homo sapiens) (UniProt P35368); test: Binding affinity to adrenergic Alpha-1B receptor at 1 uM by radioligand displacement assay; in short: as §2
T6 sequence (whole entry): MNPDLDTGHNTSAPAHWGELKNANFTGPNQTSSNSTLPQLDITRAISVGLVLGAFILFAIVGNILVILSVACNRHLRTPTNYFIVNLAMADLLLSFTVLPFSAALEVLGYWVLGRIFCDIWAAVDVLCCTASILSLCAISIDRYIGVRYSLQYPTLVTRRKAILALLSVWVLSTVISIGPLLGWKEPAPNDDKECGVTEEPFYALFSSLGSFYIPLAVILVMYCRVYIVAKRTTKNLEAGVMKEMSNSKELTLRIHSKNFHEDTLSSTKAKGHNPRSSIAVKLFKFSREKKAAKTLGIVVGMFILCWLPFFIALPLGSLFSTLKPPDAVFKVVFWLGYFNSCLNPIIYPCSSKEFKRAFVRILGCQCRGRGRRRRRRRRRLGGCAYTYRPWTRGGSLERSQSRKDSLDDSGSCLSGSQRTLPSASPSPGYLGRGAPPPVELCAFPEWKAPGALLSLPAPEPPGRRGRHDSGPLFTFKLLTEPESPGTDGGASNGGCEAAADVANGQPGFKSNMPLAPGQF

[11] = target: T7, Alpha-1D adrenergic receptor (Homo sapiens) (UniProt P25100); test: Binding affinity to adrenergic Alpha-1D receptor at 1 uM by radioligand displacement assay; in short: as §2
T7 sequence (whole entry): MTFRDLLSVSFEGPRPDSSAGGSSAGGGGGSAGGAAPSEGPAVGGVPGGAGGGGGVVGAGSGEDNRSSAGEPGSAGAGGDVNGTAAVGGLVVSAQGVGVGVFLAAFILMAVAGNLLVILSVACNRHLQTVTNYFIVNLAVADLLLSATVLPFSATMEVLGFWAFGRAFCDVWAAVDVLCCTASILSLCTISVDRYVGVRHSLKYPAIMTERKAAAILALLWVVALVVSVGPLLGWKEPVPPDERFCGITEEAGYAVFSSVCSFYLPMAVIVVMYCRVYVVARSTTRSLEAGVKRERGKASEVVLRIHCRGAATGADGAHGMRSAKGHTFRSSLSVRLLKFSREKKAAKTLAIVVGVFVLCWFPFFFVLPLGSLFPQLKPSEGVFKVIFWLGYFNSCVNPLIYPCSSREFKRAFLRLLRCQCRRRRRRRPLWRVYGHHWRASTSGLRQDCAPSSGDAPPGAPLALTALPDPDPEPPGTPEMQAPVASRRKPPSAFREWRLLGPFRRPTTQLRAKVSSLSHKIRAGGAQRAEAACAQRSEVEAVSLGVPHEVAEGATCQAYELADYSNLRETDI

[12] = Binding affinity to L-type calcium channel at 1 uM by radioligand displacement assay; in short: as §2
[13] = target: D(3) dopamine receptor (Homo sapiens) (UniProt P35462); test: Binding affinity to dopamine D3 receptor at 1 uM by radioligand displacement assay; in short: as §2
D(3) dopamine receptor (Homo sapiens), sequence (P35462 whole entry): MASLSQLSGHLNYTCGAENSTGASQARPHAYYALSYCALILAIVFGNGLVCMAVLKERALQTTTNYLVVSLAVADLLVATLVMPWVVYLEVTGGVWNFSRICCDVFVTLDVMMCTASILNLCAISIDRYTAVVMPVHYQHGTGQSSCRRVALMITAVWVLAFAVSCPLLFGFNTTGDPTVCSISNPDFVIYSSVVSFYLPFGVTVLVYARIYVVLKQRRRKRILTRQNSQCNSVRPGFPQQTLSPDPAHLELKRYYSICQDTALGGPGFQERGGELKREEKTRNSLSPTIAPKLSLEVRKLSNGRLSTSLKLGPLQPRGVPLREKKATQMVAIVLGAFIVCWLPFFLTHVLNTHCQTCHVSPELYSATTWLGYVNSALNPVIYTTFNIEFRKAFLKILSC

[14] = Binding affinity to glycine transporter at 1 uM by radioligand displacement assay; in short: as §2
[15] = target: Sodium-dependent noradrenaline transporter (Homo sapiens) (UniProt P23975); test: Binding affinity to norepinephrine transporter at 1 uM by radioligand displacement assay; in short: as §2
Sodium-dependent noradrenaline transporter (Homo sapiens), sequence (P23975 whole entry): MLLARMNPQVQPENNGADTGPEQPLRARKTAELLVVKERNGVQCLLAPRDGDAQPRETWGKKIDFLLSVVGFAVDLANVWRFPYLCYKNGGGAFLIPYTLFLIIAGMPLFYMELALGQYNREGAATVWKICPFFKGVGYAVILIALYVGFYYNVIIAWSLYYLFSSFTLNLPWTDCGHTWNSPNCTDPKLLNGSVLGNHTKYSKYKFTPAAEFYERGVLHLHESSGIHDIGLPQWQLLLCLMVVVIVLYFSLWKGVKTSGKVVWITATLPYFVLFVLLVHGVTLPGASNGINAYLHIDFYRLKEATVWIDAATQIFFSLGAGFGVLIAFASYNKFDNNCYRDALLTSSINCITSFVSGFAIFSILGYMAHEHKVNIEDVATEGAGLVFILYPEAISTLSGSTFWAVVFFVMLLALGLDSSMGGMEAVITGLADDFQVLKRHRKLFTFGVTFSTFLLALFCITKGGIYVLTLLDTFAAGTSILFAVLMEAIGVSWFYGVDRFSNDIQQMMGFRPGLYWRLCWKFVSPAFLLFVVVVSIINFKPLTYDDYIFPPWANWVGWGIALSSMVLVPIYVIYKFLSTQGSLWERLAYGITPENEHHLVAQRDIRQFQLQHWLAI

[16] = target: T8, 5-hydroxytryptamine receptor 1A (Homo sapiens, UniProt P08908); test: Binding affinity to 5HT1A receptor by radioligand displacement assay
T8 sequence (P08908 whole entry): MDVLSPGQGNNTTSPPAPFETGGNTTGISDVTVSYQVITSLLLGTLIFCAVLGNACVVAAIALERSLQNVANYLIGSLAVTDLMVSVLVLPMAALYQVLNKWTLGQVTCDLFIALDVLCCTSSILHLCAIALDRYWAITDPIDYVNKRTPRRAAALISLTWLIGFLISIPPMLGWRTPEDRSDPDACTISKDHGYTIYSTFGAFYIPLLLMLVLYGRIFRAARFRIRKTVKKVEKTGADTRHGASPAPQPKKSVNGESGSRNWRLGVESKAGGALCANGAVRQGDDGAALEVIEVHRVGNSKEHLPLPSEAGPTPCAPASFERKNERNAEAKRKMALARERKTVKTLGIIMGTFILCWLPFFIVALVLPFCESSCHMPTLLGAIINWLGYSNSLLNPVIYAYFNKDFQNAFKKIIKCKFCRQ

[17] = target: T2, 5-hydroxytryptamine receptor 2C (Homo sapiens); test: (§3) Binding affinity to 5HT2C receptor by radioligand displacement assay
In short: (§4)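 Competitive displacement of the corresponding radioligand, run by an outside contract lab under its internal protocols. Data from one representative experiment in duplicate.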

[18] = target: T9, 5-hydroxytryptamine receptor 2C (Homo sapiens, UniProt P28335); test: as §3; in short: as §4
T9 sequence (P28335 whole entry): T2 sequence (whole entry)

[19] = target: T1, 5-hydroxytryptamine receptor 6; test: Binding affinity to human recombinant 5HT6 receptor by radioligand displacement assay; in short: as §4
[20] = target: T3, 5-hydroxytryptamine receptor 7; test: Binding affinity to 5HT7 receptor by radioligand displacement assay; in short: as §4
[21] = target: T1, 5-hydroxytryptamine receptor 6; test: Antagonist activity at human recombinant 5HT6 receptor expressed in HEK293 cells assessed as inhibition of serotonin-induced cAMP production by LANCE assay; format: functional, cell-based; in short: as §1
[22] = target: T6, Alpha-1B adrenergic receptor (Homo sapiens); test: Binding affinity to adrenergic Alpha-1B receptor at 10 uM by radioligand displacement assay; in short: as §2
[23] = target: T7, Alpha-1D adrenergic receptor (Homo sapiens); test: Binding affinity to adrenergic Alpha-1D receptor at 10 uM by radioligand displacement assay; in short: as §2
[24] = target: T4, Alpha-2A adrenergic receptor (Homo sapiens); test: Binding affinity to adrenergic alpha2A receptor at 10 uM by radioligand displacement assay; in short: as §2
[25] = target: T5, Alpha-1A adrenergic receptor (Homo sapiens); test: Binding affinity to adrenergic alpha1A receptor at 10 uM by radioligand displacement assay; in short: as §2
[26] = target: Sodium-dependent dopamine transporter (Homo sapiens) (UniProt Q01959); test: Binding affinity to dopamine transporter at 10 uM by radioligand displacement assay; in short: as §2
Sodium-dependent dopamine transporter (Homo sapiens), sequence (Q01959 whole entry): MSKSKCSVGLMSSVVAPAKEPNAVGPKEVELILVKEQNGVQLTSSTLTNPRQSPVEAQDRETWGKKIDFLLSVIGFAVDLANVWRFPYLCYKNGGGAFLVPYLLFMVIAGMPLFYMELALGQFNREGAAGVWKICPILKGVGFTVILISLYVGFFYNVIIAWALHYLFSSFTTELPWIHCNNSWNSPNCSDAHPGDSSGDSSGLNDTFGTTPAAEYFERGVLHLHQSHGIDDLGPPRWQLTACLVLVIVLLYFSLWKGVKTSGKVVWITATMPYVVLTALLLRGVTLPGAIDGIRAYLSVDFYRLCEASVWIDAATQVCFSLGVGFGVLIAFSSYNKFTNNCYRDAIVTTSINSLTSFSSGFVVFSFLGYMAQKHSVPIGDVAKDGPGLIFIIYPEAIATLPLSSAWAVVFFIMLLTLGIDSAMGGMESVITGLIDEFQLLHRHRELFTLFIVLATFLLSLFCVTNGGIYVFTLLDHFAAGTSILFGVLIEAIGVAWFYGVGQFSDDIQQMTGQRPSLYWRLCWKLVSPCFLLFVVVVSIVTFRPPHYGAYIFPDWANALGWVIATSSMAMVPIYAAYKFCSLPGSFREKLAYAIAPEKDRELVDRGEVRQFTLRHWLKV

[27] = target: Sodium-dependent noradrenaline transporter (Homo sapiens) (UniProt P23975); test: Binding affinity to norepinephrine transporter at 10 uM by radioligand displacement assay; in short: as §2
[28] = target: D(3) dopamine receptor (Homo sapiens) (UniProt P35462); test: Binding affinity to dopamine D3 receptor at 10 uM by radioligand displacement assay; in short: as §2
[29] = target: Sigma non-opioid intracellular receptor 1 (Homo sapiens) (UniProt Q99720); test: Binding affinity to sigma 1 receptor at 10 uM by radioligand displacement assay; in short: as §2

T1 sequence (P50406 whole entry): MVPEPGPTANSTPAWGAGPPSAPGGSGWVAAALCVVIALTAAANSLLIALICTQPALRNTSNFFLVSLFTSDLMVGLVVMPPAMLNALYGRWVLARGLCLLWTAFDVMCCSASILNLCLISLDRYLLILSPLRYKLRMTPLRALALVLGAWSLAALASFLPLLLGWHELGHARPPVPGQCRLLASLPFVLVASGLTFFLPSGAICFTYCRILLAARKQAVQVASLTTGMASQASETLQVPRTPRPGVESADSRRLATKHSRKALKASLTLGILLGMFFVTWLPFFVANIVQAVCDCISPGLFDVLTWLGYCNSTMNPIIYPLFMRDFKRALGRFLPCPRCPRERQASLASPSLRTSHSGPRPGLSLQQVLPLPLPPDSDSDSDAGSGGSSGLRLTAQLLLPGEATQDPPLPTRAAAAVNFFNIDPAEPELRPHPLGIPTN

Work on `CN1CCc2[nH]c3ccc(S(=O)(=O)Nc4cccc(F)c4)cc3c2C1` yielded an Imax [1] of 100%, an Activity [2] of 80% and an Activity [3] of 80%. For the same compound, the Activity [4] was 80%, the Activity [5] was 80% and the Activity [6] was 80%. The Activity [7] was 60%, the Activity [8] was 60% and the Activity [9] was 20%. For the same compound, the Activity [10] was 37%, the Activity [11] was 29% and the Activity [12] was 27%. For the same compound, the Activity [13] was 35%, the Activity [14] was 20% and the Activity [15] was 15%. For the same compound, the Ki [16] was 7 nM, the Activity [17] was “Dose-dependent effect” and the Ki [18] was 39 nM. The Activity [19] was “Dose-dependent effect”, the Ki [19] was 2.1 nM and the Activity [20] was “Dose-dependent effect”. For the same compound, the Ki [20] was 42 nM.
In the case of `CN1CCc2c(c3cc(S(C)(=O)=O)ccc3n2C)C1.Cl`, the IC50 ([21]; hek293) is reported as “Not Active”.
`CN1CCN(S(=O)(=O)c2ccc3[nH]c4c(c3c2)CN(C)CC4)CC1` gave an Imax [1] of 100%.
Compound `CN1CCc2[nH]c3ccc(S(=O)(=O)c4cccc(F)c4)cc3c2C1` has an Imax [1] of 100%.
`O=S(=O)(Nc1cccc(F)c1)c1ccc2[nH]c3c(c2c1)CN(Cc1ccccc1)CC3` gave an IC50 ([21]; read-out: IC50) of 3900 nM and an Imax [1] of 100%.
With `CN1CCc2c(c3cc(S(=O)(=O)c4ccccc4)ccc3n2C)C1` the Imax [1] was 100%, the Activity [22] was “Active” and the Activity [23] was “Active”. For the same compound, the Activity [24] was “Active”, the Activity [25] was “Active” and the Activity [26] was “Active”. The Activity [27] was “Active”, the Activity [28] was “Active” and the Activity [29] was “Active”. It also gave a Ki [19] of 5.7 nM.

From ChEMBL document CHEMBL1157011, “8-Sulfonyl-substituted tetrahydro-1H-pyrido[4,3-b]indoles as 5-HT6 receptor antagonists” (Eur J Med Chem, 2010)
